Experimental data published in article PMC8500343 (Pharmacology Research & Perspectives, 2021).
Several values for one entry are separate records, joined by “and”; a condition that tells them apart may be missing. Equal entries are not always repeated. Where two headings read alike, the source gives them in different places.

What was measured:
Food effect part = format: in vivo, human (healthy adult subjects); conditions: for Geometric means ratio, AUC0–last / Geometric means ratio, AUC0–∞ / Geometric means ratio, C max: Treatment C/D; for t 1/2 / AUC(0-t) / AUC(0-inf) / mean C max higher under fed (test) compared with fasted (reference) conditions: Group 2, FDC; for CVw (intrasubject coefficient of variation), AUC0–last / CVw (intrasubject coefficient of variation), AUC0–∞ / CVw (intrasubject coefficient of variation), C max: Group 2, Treatment C/D; for AUC(0-t): AUC0–last; for AUC(0-inf): AUC0–∞; for mean C max higher under fed (test) compared with fasted (reference) conditions: arithmetic means
Outline: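 Healthy adults in a randomized two-way crossover, sequence C-D or D-C. Single oral fixed-dose tablet (10/40 mg) was given fed or fasted; both arms fasted overnight for at least 10 h. Fed dosing followed a high-fat, high-calorie breakfast per FDA guidance, eaten within 30 min. Plasma was sampled predose to 216 h and assayed by LC-MS/MS. Noncompartmental PK gave GMR 90% CIs against 80.00–125.00 limits.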

Bioequivalence part = format: in vivo, human (healthy adult subjects); conditions: for t 1/2 / AUC(0-t) / AUC(0-inf): mean (SD); for AUC(0-t): AUC0–last; for AUC(0-inf): AUC0–∞; for Geometric means ratio, AUC0–last / Geometric means ratio, AUC0–∞ / Geometric means ratio, C max: Group 1, FDC vs. free combination, Treatment A/B, fasted; for CVw (intrasubject coefficient of variation), AUC0–last / CVw (intrasubject coefficient of variation), AUC0–∞ / CVw (intrasubject coefficient of variation), C max: Group 1, Treatment A/B
Outline: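 Single-centre, open-label, randomized two-period crossover in healthy adult men and women. Single oral doses were given after an overnight fast of at least 10 h: fixed-dose tablet (10/40 mg) versus 10 mg macitentan plus 40 mg Canadian-sourced tadalafil tablets. Plasma was sampled predose to 216 h and assayed by LC-MS/MS. Noncompartmental PK gave GMR 90% CIs against 80.00–125.00 limits and intrasubject CV.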

[1] = Stability in plasma samples; format: in vitro ADME, human
[2] = no reference given; cited from earlier work
[3] = cited from earlier work
[4] = fasted (Treatment D), mean (SD)
[5] = both, human, plasma, oral, fed (Treatment C), mean (SD)
[6] = both, human, plasma, oral, fasted (Treatment D), mean (SD)
[7] = Group 1, FDC, fasted (Treatment A)
[8] = Group 1, free combination, fasted (Treatment B)
[9] = both, human, plasma, oral, Group 1, FDC, fasted (Treatment A)
[10] = both, human, plasma, oral, Group 1, free combination, fasted (Treatment B)
[11] = in the presence of macitentan and metabolite

## NS(=O)(=O)Nc1ncnc(OCCOc2ncc(Br)cn2)c1-c1ccc(Br)cc1 [Aprocitentan]
Food effect part; Group 2, FDC 10/40 mg, fasted (Treatment D), mean (SD)
  C max: 165 (29.3) ng/ml
Food effect part; Group 2, FDC fed vs. fasted
  90% CI of GMRs for all 3 PK parameters versus equivalence limits: within the equivalence limits
  Geometric means ratio, AUC0–last: 104.50%
  Geometric means ratio, AUC0–∞: 103.98%
  Geometric means ratio, C max: 107.25%
Food effect part; [4]
  t 1/2: 49.7 (7.63) h
Food effect part; fed (Treatment C), mean (SD)
  t 1/2: 49.4 (6.02) h
Food effect part
  CVw (intrasubject coefficient of variation), AUC0–last: 7.2%
  CVw (intrasubject coefficient of variation), AUC0–∞: 7.0%
  CVw (intrasubject coefficient of variation), C max: 7.4%
Food effect part; [5]
  AUC(0-t): 18900 ng·h/mL
  AUC(0-inf): 20300 ng·h/mL
Food effect part; [6]
  AUC(0-inf): 19500 ng·h/mL
Bioequivalence part; [7]
  t 1/2: 50.7 (9.99) h
Bioequivalence part; [8]
  t 1/2: 49.4 (6.92) h
Bioequivalence part; [9]
  AUC(0-t): 20900 ng·h/mL
  AUC(0-inf): 22600 ng·h/mL
Bioequivalence part; [10]
  AUC(0-t): 20800 ng·h/mL
  AUC(0-inf): 22500 ng·h/mL
[1]; in the presence of tadalafil
  stability in plasma samples at room temperature: at least 26 h
  stability in plasma samples, freeze/thaw cycles: 5 freeze/thaw cycles

## CCCNS(=O)(=O)Nc1ncnc(OCCOc2ncc(Br)cn2)c1-c1ccc(Br)cc1 [Macitentan]
Food effect part; Group 2, FDC fed vs. fasted
  90% CI for the GMR of C max versus equivalence limits (80.00% to 125.00%): outside the equivalence limits
  C max geometric means ratio, test higher compared to reference: 16.10%
  Geometric means ratio, AUC0–last: 102.32%
  Geometric means ratio, AUC0–∞: 102.13%
  Geometric means ratio, C max: 116.10%
Food effect part
  mean C max higher under fed (test) compared with fasted (reference) conditions: approximately 15.9%
  CVw (intrasubject coefficient of variation), AUC0–last: 6.6%
  CVw (intrasubject coefficient of variation), AUC0–∞: 6.4%
  CVw (intrasubject coefficient of variation), C max: 12.4%
Food effect part; fed (Treatment C), mean (SD)
  t 1/2: 14.1 (2.50) h
Food effect part; both, human, plasma, oral
  Tmax: 10 h
  half-life: 15.5 h
Food effect part; [6]
  AUC(0-t): 6220 ng·h/mL
  AUC(0-inf): 6340 ng·h/mL
Food effect part; [5]
  AUC(0-t): 6430 ng·h/mL
  AUC(0-inf): 6540 ng·h/mL
[2]
  biopharmaceutical classification system (BCS) class: 2
Bioequivalence part
  Geometric means ratio, AUC0–last: 100.96%
  Geometric means ratio, AUC0–∞: 100.66%
  Geometric means ratio, C max: 101.49%
  CVw (intrasubject coefficient of variation), AUC0–last: 9.6%
  CVw (intrasubject coefficient of variation), AUC0–∞: 9.5%
  CVw (intrasubject coefficient of variation), C max: 11.2%
Bioequivalence part; [7]
  t 1/2: 13.9 (2.87) h
Bioequivalence part; Group 1, free combination, fasted (Treatment B), median (range)
  Tmax: 10.0 (3.55–12.0) h
Bioequivalence part; both, human, plasma, oral
  Tmax: 10 h
  half-life: 14.6 h
Bioequivalence part; [9]
  AUC(0-t): 5850 ng·h/mL
  AUC(0-inf): 5930 ng·h/mL
Bioequivalence part; [10]
  AUC(0-t): 5800 ng·h/mL
  AUC(0-inf): 5900 ng·h/mL
[1]; in the presence of tadalafil
  stability in plasma samples at room temperature: at least 26 h
  stability in plasma samples, freeze/thaw cycles: 5 freeze/thaw cycles

## CN1CC(=O)N2[C@H](c3ccc4c(c3)OCO4)c3[nH]c4ccccc4c3C[C@@H]2C1=O [Tadalafil]
Food effect part; FDC under fasting conditions
  intersubject variability in C max: 34.0%
Food effect part; Group 2, FDC fed vs. fasted
  C max geometric means ratio, test higher compared to reference: 45% and 44.97%
  Geometric means ratio, AUC0–last: 111.07%
  Geometric means ratio, AUC0–∞: 111.04%
  Geometric means ratio, C max: 144.97%
Food effect part
  mean C max higher under fed (test) compared with fasted (reference) conditions: approximately 42.5%
  CVw (intrasubject coefficient of variation), AUC0–last: 9.9%
  CVw (intrasubject coefficient of variation), AUC0–∞: 9.9%
  CVw (intrasubject coefficient of variation), C max: 17.7%
Food effect part; [4]
  t 1/2: 23.4 (6.64) h
Food effect part; both, human, plasma, oral
  Tmax: 2.5 h
  half-life: 24.5 h
Food effect part; [6]
  AUC(0-t): 19700 ng·h/mL
  AUC(0-inf): 19900 ng·h/mL
Food effect part; [5]
  AUC(0-t): 22300 ng·h/mL
  AUC(0-inf): 22500 ng·h/mL
Food effect part; both, human, plasma, oral, geometric mean of tadalafil C max under fed conditions, FDC formulation, fed
  Cmax: 666 ng/mL
Food effect part; fed conditions, 666 ng/ml vs. 586 ng/ml (ref 21)
  ratio of geometric mean tadalafil C max, FDC formulation vs. tadalafil: 1.14
[2]
  biopharmaceutical classification system (BCS) class: 2
Bioequivalence part
  Geometric means ratio, AUC0–last: 98.87%
  Geometric means ratio, AUC0–∞: 98.82%
  Geometric means ratio, C max: 88.30%
  CVw (intrasubject coefficient of variation), AUC0–last: 11.3%
  CVw (intrasubject coefficient of variation), AUC0–∞: 11.3%
  CVw (intrasubject coefficient of variation), C max: 16.1%
Bioequivalence part; [7]
  t 1/2: 22.8 (7.76) h
Bioequivalence part; [8]
  t 1/2: 22.7 (7.26) h
Bioequivalence part; both, human, plasma, oral
  Tmax: 2.5 h
Bioequivalence part; [9]
  AUC(0-t): 20600 ng·h/mL
  AUC(0-inf): 20700 ng·h/mL
Bioequivalence part; [10]
  AUC(0-t): 20800 ng·h/mL
  AUC(0-inf): 20900 ng·h/mL
[3]; tadalafil alone, fed
  geometric mean of tadalafil C max under fed conditions: 586 ng/mL
[3]; tadalafil in a fasted state, another study
  C max: 614 ng/mL
[1]; [11]
  stability in plasma samples at room temperature: at least 24 h
  stability in plasma samples at −20 and −70℃: 127 days
  stability in plasma samples, freeze/thaw cycles: 5 freeze/thaw cycles
